ChEMBL document CHEMBL2407080, “Synthesis and antifungal activities of cyclic octa-lipopeptide burkholdine analogues” (2013)
Values after ≈ are worked out from the molar mass of the structure shown.

Legend:
Assay type in all cases: functional
[1] = Antifungal activity against Candida viswanathii NBRC10321 after 24 hrs by two-fold serial dilution method
Method in brief: (§1)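 Broth twofold serial dilution MIC. Organisms were pre-grown 2 days in YPD broth, and the assay was run in YPD. Compound started at […] in medium with 0.1% DMSO, then serially diluted twofold. Each well was inoculated with about 5.0 × 10³ cells and incubated 24 h at 30 °C. MIC is the lowest concentration with no visible growth.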

Aspergillus oryzae = experiment: Antifungal activity against Aspergillus oryzae 1-Murasaki-1 after 24 hrs by two-fold serial dilution method; conditions: 1-Murasaki-1, 24 h; method in brief: as §1
Saccharomyces cerevisiae = experiment: Antifungal activity against Saccharomyces cerevisiae X2180-1A after 24 hrs by two-fold serial dilution method; method in brief: as §1

MIC [1]	MIC (Aspergillus oryzae)	MIC (Saccharomyces cerevisiae)	Compound
> 800 µg/mL	800 µg/mL (≈ 785 µM)	> 800 µg/mL	CCCCCCCCCCCCNC(=O)[C@@H]1CC(=O)N[C@H](CO)C(=O)N[C@H](Cc2ccc(O)cc2)C(=O)N[C@@H](CC(N)=O)C(=O)NCC(=O)N[C@@H](CC(N)=O)C(=O)N[C@@H](CO)C(=O)N[C@@H](CC(N)=O)C(=O)N1
> 800 µg/mL	800 µg/mL (≈ 785 µM)	800 µg/mL (≈ 785 µM)	CCCCCCCCCCCCNC(=O)[C@H]1CC(=O)N[C@@H](CO)C(=O)N[C@@H](Cc2ccc(O)cc2)C(=O)N[C@H](CC(N)=O)C(=O)NCC(=O)N[C@@H](CC(N)=O)C(=O)N[C@@H](CO)C(=O)N[C@@H](CC(N)=O)C(=O)N1
> 800 µg/mL	> 800 µg/mL	400 µg/mL (≈ 392 µM)	CCCCCCCCCCCCNC(=O)[C@@H]1CC(=O)N[C@H](CO)C(=O)N[C@@H](Cc2ccc(O)cc2)C(=O)N[C@@H](CC(N)=O)C(=O)NCC(=O)N[C@@H](CC(N)=O)C(=O)N[C@@H](CO)C(=O)N[C@@H](CC(N)=O)C(=O)N1
> 800 µg/mL	> 800 µg/mL	200 µg/mL (≈ 196 µM)	CCCCCCCCCCCCNC(=O)[C@H]1CC(=O)N[C@@H](CO)C(=O)N[C@@H](Cc2ccc(O)cc2)C(=O)N[C@@H](CC(N)=O)C(=O)NCC(=O)N[C@@H](CC(N)=O)C(=O)N[C@@H](CO)C(=O)N[C@@H](CC(N)=O)C(=O)N1
> 800 µg/mL	800 µg/mL (≈ 785 µM)	800 µg/mL (≈ 785 µM)	CCCCCCCCCCCCNC(=O)[C@H]1CC(=O)N[C@H](CO)C(=O)N[C@H](Cc2ccc(O)cc2)C(=O)N[C@@H](CC(N)=O)C(=O)NCC(=O)N[C@@H](CC(N)=O)C(=O)N[C@@H](CO)C(=O)N[C@@H](CC(N)=O)C(=O)N1
800 µg/mL (≈ 785 µM)	50 µg/mL (≈ 49.1 µM)	25 µg/mL (≈ 24.5 µM)	CCCCCCCCCCCCNC(=O)[C@@H]1CC(=O)N[C@H](CO)C(=O)N[C@H](Cc2ccc(O)cc2)C(=O)N[C@H](CC(N)=O)C(=O)NCC(=O)N[C@@H](CC(N)=O)C(=O)N[C@@H](CO)C(=O)N[C@@H](CC(N)=O)C(=O)N1
> 800 µg/mL	> 800 µg/mL	800 µg/mL (≈ 785 µM)	CCCCCCCCCCCCNC(=O)[C@H]1CC(=O)N[C@@H](CO)C(=O)N[C@H](Cc2ccc(O)cc2)C(=O)N[C@@H](CC(N)=O)C(=O)NCC(=O)N[C@@H](CC(N)=O)C(=O)N[C@@H](CO)C(=O)N[C@@H](CC(N)=O)C(=O)N1
		0.8 µg/mL (≈ 0.866 µM)	C[C@@H]1[C@H](O)[C@@H](C)/C=C/C=C/C=C/C=C/C=C/C=C/C=C/[C@H](O[C@@H]2O[C@H](C)[C@@H](O)[C@H](N)[C@@H]2O)C[C@@H]2O[C@](O)(C[C@@H](O)C[C@@H](O)[C@H](O)CC[C@@H](O)C[C@@H](O)CC(=O)O[C@H]1C)C[C@H](O)[C@H]2C(=O)O [AMPHOTERICIN B]
> 800 µg/mL	> 800 µg/mL	400 µg/mL (≈ 392 µM)	CCCCCCCCCCCCNC(=O)[C@H]1CC(=O)N[C@H](CO)C(=O)N[C@@H](Cc2ccc(O)cc2)C(=O)N[C@@H](CC(N)=O)C(=O)NCC(=O)N[C@@H](CC(N)=O)C(=O)N[C@@H](CO)C(=O)N[C@@H](CC(N)=O)C(=O)N1
> 800 µg/mL	> 800 µg/mL	800 µg/mL (≈ 990 µM)	NC(=O)C[C@@H]1NC(=O)CNC(=O)[C@@H](CC(N)=O)NC(=O)[C@H](Cc2ccc(O)cc2)NC(=O)[C@@H](CO)NC(=O)CCNC(=O)[C@H](CC(N)=O)NC(=O)[C@H](CO)NC1=O
		1.6 µg/mL (≈ 1.46 µM)	CCCCCCCCCCC[C@H](O)[C@H](O)[C@H](O)C[C@H]1CC(=O)N[C@@H](CO)C(=O)N[C@H]([C@H](O)c2ccc(O)cc2)C(=O)N[C@H](CC(N)=O)C(=O)NCC(=O)N[C@@H](CC(N)=O)C(=O)N[C@@H](CO)C(=O)N[C@@H]([C@H](O)C(N)=O)C(=O)N1
> 800 µg/mL	800 µg/mL (≈ 785 µM)	400 µg/mL (≈ 392 µM)	CCCCCCCCCCCCNC(=O)[C@H]1CC(=O)N[C@H](CO)C(=O)N[C@H](Cc2ccc(O)cc2)C(=O)N[C@H](CC(N)=O)C(=O)NCC(=O)N[C@@H](CC(N)=O)C(=O)N[C@@H](CO)C(=O)N[C@@H](CC(N)=O)C(=O)N1
800 µg/mL (≈ 990 µM)	> 800 µg/mL	> 800 µg/mL	NC(=O)C[C@@H]1NC(=O)CNC(=O)[C@H](CC(N)=O)NC(=O)[C@H](Cc2ccc(O)cc2)NC(=O)[C@H](CO)NC(=O)CCNC(=O)[C@H](CC(N)=O)NC(=O)[C@H](CO)NC1=O
> 800 µg/mL	200 µg/mL (≈ 196 µM)	800 µg/mL (≈ 785 µM)	CCCCCCCCCCCCNC(=O)[C@@H]1CC(=O)N[C@@H](CO)C(=O)N[C@@H](Cc2ccc(O)cc2)C(=O)N[C@@H](CC(N)=O)C(=O)NCC(=O)N[C@@H](CC(N)=O)C(=O)N[C@@H](CO)C(=O)N[C@@H](CC(N)=O)C(=O)N1
800 µg/mL (≈ 785 µM)	400 µg/mL (≈ 392 µM)	> 800 µg/mL	CCCCCCCCCCCCNC(=O)[C@@H]1CC(=O)N[C@@H](CO)C(=O)N[C@@H](Cc2ccc(O)cc2)C(=O)N[C@H](CC(N)=O)C(=O)NCC(=O)N[C@@H](CC(N)=O)C(=O)N[C@@H](CO)C(=O)N[C@@H](CC(N)=O)C(=O)N1
> 800 µg/mL	800 µg/mL (≈ 990 µM)	800 µg/mL (≈ 990 µM)	NC(=O)C[C@@H]1NC(=O)CNC(=O)[C@@H](CC(N)=O)NC(=O)[C@@H](Cc2ccc(O)cc2)NC(=O)[C@@H](CO)NC(=O)CCNC(=O)[C@H](CC(N)=O)NC(=O)[C@H](CO)NC1=O
400 µg/mL (≈ 392 µM)	100 µg/mL (≈ 98.1 µM)	50 µg/mL (≈ 49.1 µM)	CCCCCCCCCCCCNC(=O)[C@@H]1CC(=O)N[C@H](CO)C(=O)N[C@@H](Cc2ccc(O)cc2)C(=O)N[C@H](CC(N)=O)C(=O)NCC(=O)N[C@@H](CC(N)=O)C(=O)N[C@@H](CO)C(=O)N[C@@H](CC(N)=O)C(=O)N1
> 800 µg/mL	400 µg/mL (≈ 392 µM)	800 µg/mL (≈ 785 µM)	CCCCCCCCCCCCNC(=O)[C@@H]1CC(=O)N[C@@H](CO)C(=O)N[C@H](Cc2ccc(O)cc2)C(=O)N[C@H](CC(N)=O)C(=O)NCC(=O)N[C@@H](CC(N)=O)C(=O)N[C@@H](CO)C(=O)N[C@@H](CC(N)=O)C(=O)N1
800 µg/mL (≈ 785 µM)	400 µg/mL (≈ 392 µM)	> 800 µg/mL	CCCCCCCCCCCCNC(=O)[C@@H]1CC(=O)N[C@@H](CO)C(=O)N[C@H](Cc2ccc(O)cc2)C(=O)N[C@@H](CC(N)=O)C(=O)NCC(=O)N[C@@H](CC(N)=O)C(=O)N[C@@H](CO)C(=O)N[C@@H](CC(N)=O)C(=O)N1
> 800 µg/mL	400 µg/mL (≈ 392 µM)	400 µg/mL (≈ 392 µM)	CCCCCCCCCCCCNC(=O)[C@H]1CC(=O)N[C@H](CO)C(=O)N[C@@H](Cc2ccc(O)cc2)C(=O)N[C@H](CC(N)=O)C(=O)NCC(=O)N[C@@H](CC(N)=O)C(=O)N[C@@H](CO)C(=O)N[C@@H](CC(N)=O)C(=O)N1
> 800 µg/mL	100 µg/mL (≈ 98.1 µM)	50 µg/mL (≈ 49.1 µM)	CCCCCCCCCCCCNC(=O)[C@H]1CC(=O)N[C@@H](CO)C(=O)N[C@H](Cc2ccc(O)cc2)C(=O)N[C@H](CC(N)=O)C(=O)NCC(=O)N[C@@H](CC(N)=O)C(=O)N[C@@H](CO)C(=O)N[C@@H](CC(N)=O)C(=O)N1
